Test results as given in ChEMBL document CHEMBL4177648, “Benzofuran-dihydropyridine hybrids: A new class of potential bone anabolic agents” (Bioorg Med Chem, 2017).
Active and inactive are the calls of the source. No cut-off for these calls is given here.

Key:
Calvarial osteoblast [1] = assay: Anabolic activity in rat calvarial osteoblasts assessed as induction of alkaline phosphatase activity at 100 uM after 48 hrs in presence of beta-glycerophosphate and ascorbic acid by p-nitrophenyl phosphate substrate based assay (reference value: 1 to 1.21); type: functional
Calvarial osteoblast [2] = assay: Anabolic activity in rat calvarial osteoblasts assessed as induction of alkaline phosphatase activity at 10 nM after 48 hrs in presence of beta-glycerophosphate and ascorbic acid by p-nitrophenyl phosphate substrate based assay (reference value: 1 to 1.21); type: functional
Calvarial osteoblast [3] = assay: Anabolic activity in rat calvarial osteoblasts assessed as induction of alkaline phosphatase activity at 1 pM after 48 hrs in presence of beta-glycerophosphate and ascorbic acid by p-nitrophenyl phosphate substrate based assay (reference value: 1 to 1.21); type: functional
Calvarial osteoblast [4] = assay: Anabolic activity in rat calvarial osteoblasts assessed as induction of alkaline phosphatase activity at 100 pM after 48 hrs in presence of beta-glycerophosphate and ascorbic acid by p-nitrophenyl phosphate substrate based assay (reference value: 1 to 1.21); type: functional
Calvarial osteoblast [5] = assay: Anabolic activity in rat calvarial osteoblasts assessed as induction of alkaline phosphatase activity at 1 uM after 48 hrs in presence of beta-glycerophosphate and ascorbic acid by p-nitrophenyl phosphate substrate based assay (reference value: 1 to 1.21); type: functional
Calvarial osteoblast [6] = assay: Anabolic activity in rat calvarial osteoblasts assessed as induction of alkaline phosphatase activity after 48 hrs in presence of beta-glycerophosphate and ascorbic acid by p-nitrophenyl phosphate substrate based assay; type: functional, cell-based
Calvarial osteoblast [7] = assay: Upregulation of Osx mRNA levels in rat calvarial osteoblasts at 10 nM after 48 hrs by qRT-PCR analysis relative to control; type: functional
Method in brief: (§1)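 Rat pup calvarial osteoblasts were treated for 48 h with compound. Total RNA was extracted with TRIzol and checked by A260 and A260/A280. qRT-PCR used 45 cycles (94 °C, 62 °C, 72 °C steps) and was normalised to GAPDH. Fold change is over untreated cells; n=5, mean ± SEM.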

Calvarial osteoblast [8] = assay: Upregulation of ALP mRNA levels in rat calvarial osteoblasts at 10 nM after 48 hrs by qRT-PCR analysis relative to control; type: functional; method in brief: as §1
Calvarial osteoblast [9] = assay: Upregulation of ALP mRNA levels in rat calvarial osteoblasts at 1 uM after 48 hrs by qRT-PCR analysis relative to control; type: functional; method in brief: as §1
Calvarial osteoblast [10] = assay: Upregulation of Col1 mRNA levels in rat calvarial osteoblasts at 10 nM after 48 hrs by qRT-PCR analysis relative to control; type: functional; method in brief: as §1
Calvarial osteoblast [11] = assay: Upregulation of Runx2 mRNA levels in rat calvarial osteoblasts at 10 nM after 48 hrs by qRT-PCR analysis relative to control; type: functional; method in brief: as §1
Calvarial osteoblast [12] = assay: Upregulation of Osx mRNA levels in rat calvarial osteoblasts at 1 uM after 48 hrs by qRT-PCR analysis relative to control; type: functional; method in brief: as §1
Calvarial osteoblast [13] = assay: Upregulation of Bmp2 mRNA levels in rat calvarial osteoblasts at 1 uM after 48 hrs by qRT-PCR analysis relative to control; type: functional; method in brief: as §1
Calvarial osteoblast [14] = assay: Upregulation of Runx2 mRNA levels in rat calvarial osteoblasts at 1 uM after 48 hrs by qRT-PCR analysis relative to control; type: functional; method in brief: as §1
Calvarial osteoblast [15] = assay: Induction of mineralization in rat calvarial osteoblasts at 10 nM after 21 days by Alizarin-red dye based assay; type: functional, cell-based
Method in brief: (§2)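 Rat pup calvarial osteoblasts were seeded at 1×10^4 cells/well in differentiation medium with compound. Medium was changed every other day for 21 days. Cells were fixed in 4% paraformaldehyde and stained with 40 mM Alizarin red (pH 4.5). Stain was extracted with 10% acetic acid, heated to 85 °C, and neutralised with NH4OH. Absorbance was read at 405 nm.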

Calvarial osteoblast [16] = assay: Upregulation of Bmp2 mRNA levels in rat calvarial osteoblasts at 10 nM after 48 hrs by qRT-PCR analysis relative to control; type: functional; method in brief: as §1
Calvarial osteoblast [17] = assay: Upregulation of Col1 mRNA levels in rat calvarial osteoblasts at 1 uM after 48 hrs by qRT-PCR analysis relative to control; type: functional; method in brief: as §1
Calvarial osteoblast [18] = assay: Induction of mineralization in rat calvarial osteoblasts at 1 uM after 21 days by Alizarin-red dye based assay; type: functional, cell-based; method in brief: as §2

| SMILES | OD (Calvarial osteoblast [1]) | OD (Calvarial osteoblast [2]) | OD (Calvarial osteoblast [3]) | OD (Calvarial osteoblast [4]) | OD (Calvarial osteoblast [5]) | further results |
| --- | --- | --- | --- | --- | --- | --- |
| COC(=O)C1=C(C)NC2=C(C(=O)CC(C)(C)C2)C1c1cc(C(C)(C)C)c2oc(C(=O)c3ccc(OC)cc3)cc2c1 (stereo unspecified) | 0.36 | 1.1 | 0.79 | 1.15 | 1.25 | – |
| CCC(C)c1cc(C2C(C(=O)OC)=C(C)NC3=C2C(=O)CCC3)cc2cc(C(=O)c3ccc(Cl)cc3)oc12 (stereo unspecified) | 0.5 | 1.34 | 1.39 | 1.48 | 1.31 | – |
| CCC(C)c1cc(C2C(C(=O)OC)=C(C)NC3=C2C(=O)CC(C)(C)C3)cc2cc(C(=O)c3ccc(Cl)cc3)oc12 (stereo unspecified) | 0.23 | 0.86 | 1.08 | 0.85 | 0.23 | – |
| CCC(C)c1cc(C=O)cc2cc(C(=O)c3ccc([N+](=O)[O-])cc3)oc12 (stereo unspecified) | 0.31 | 0.73 | 1.04 | 0.66 | 1.08 | – |
| CCC(C)c1cc(C2C(C(=O)OC)=C(C)NC3=C2C(=O)CCC3)cc2cc(C(=O)c3ccc(C)cc3)oc12 (stereo unspecified) | 0.25 | 1.17 | 0.99 | 1.12 | 0.84 | – |
| CCOC(=O)C1=C(C)NC2=C(C(=O)CCC2)C1c1ccccc1 (stereo unspecified) | 0.74 | 1.43 | 1.26 | 1.25 | 1.44 | – |
| CCOC(=O)C1=C(C)NC2=C(C(=O)CC(C)(C)C2)C1c1cc(C(C)CC)c2oc(C(=O)c3ccc(OC)cc3)cc2c1 (stereo unspecified) | 0.51 | 1.3 | 1.08 | 0.82 | 1.13 | – |
| CCC(C)c1cc(C2C(C(=O)OC)=C(C)NC3=C2C(=O)CCC3)cc2cc(C(=O)c3ccc(OC)cc3)oc12 (stereo unspecified) | 0.37 | 1.09 | 1.37 | 1.34 | 1.34 | – |
| CCc1cc(C=O)cc2cc(C(=O)c3ccc(OC)cc3)oc12 | 0.29 | 1.24 | 1.09 | 1.11 | 1.03 | – |
| CCC(C)c1cc(C2C(C(=O)OC)=C(C)NC3=C2C(=O)CC(C)(C)C3)cc2cc(C(=O)c3ccc([N+](=O)[O-])cc3)oc12 (stereo unspecified) | 0.3 | 1.06 | 0.98 | 1.03 | 0.76 | – |
| CCC(C)c1cc(C=O)cc2cc(C(=O)c3ccc(OC)cc3)oc12 (stereo unspecified) | 0.58 | 1.59 | 1.35 | 1.49 | 1.21 | EC50 (Calvarial osteoblast [6]): 10 nM |
| CCc1cc(C2C(C(=O)OC)=C(C)NC3=C2C(=O)CC(C)(C)C3)cc2cc(C(=O)c3ccc(OC)cc3)oc12 (stereo unspecified) | 0.18 | 1.19 | 1.26 | 0.73 | 1.2 | – |
| CCOC(=O)C1=C(C)NC2=C(C(=O)CC(C)(C)C2)C1c1cc(C(C)(C)C)c2oc(C(=O)c3ccc(OC)cc3)cc2c1 (stereo unspecified) | 0.36 | 1.47 | 1.04 | 1.53 | 1.15 | – |
| CCOC(=O)C1=C(C)NC2=C(C(=O)CC(C)(C)C2)C1c1ccccc1 (stereo unspecified) | 0.58 | 1.41 | 1.03 | 1.41 | 1.23 | – |
| CCC(C)c1cc(C2C(C(=O)OC)=C(C)NC3=C2C(=O)CCC3)cc2cc(C(=O)c3ccc([N+](=O)[O-])cc3)oc12 (stereo unspecified) | 0.25 | 0.82 | 0.65 | 0.72 | 0.82 | – |
| CCC(C)c1cc(C2C(C(=O)OC)=C(C)NC3=C2C(=O)CC(C)(C)C3)cc2cc(C(=O)c3ccc(OC)cc3)oc12 (stereo unspecified) | 0.29 | 1.14 | 0.97 | 0.64 | 1.26 | – |
| COc1ccc(C(=O)c2cc3cc(C=O)cc(C(C)(C)C)c3o2)cc1 | 0.59 | 1.7 | 1.33 | 1.5 | 1.26 | – |
| CCOC(=O)C1=C(C)NC2=C(C(=O)CCC2)C1c1cc(C(C)CC)c2oc(C(=O)c3ccc(OC)cc3)cc2c1 (stereo unspecified) | 0.25 | 1.4 | 0.94 | 0.99 | 1.37 | fold change (FC) (Calvarial osteoblast [7]): 2 - 5.5; fold change (FC) (Calvarial osteoblast [8]): 2 - 5.5; fold change (FC) (Calvarial osteoblast [9]): 2 - 5.5; fold change (FC) (Calvarial osteoblast [10]): 2 - 5.5; fold change (FC) (Calvarial osteoblast [11]): 2 - 5.5; fold change (FC) (Calvarial osteoblast [12]): 2 - 5.5; fold change (FC) (Calvarial osteoblast [13]): 2 - 5.5; fold change (FC) (Calvarial osteoblast [14]): 2 - 5.5; Activity (Calvarial osteoblast [15]): Active; EC50 (Calvarial osteoblast [6]): 10 nM; fold change (FC) (Calvarial osteoblast [16]): 2 - 5.5; fold change (FC) (Calvarial osteoblast [17]): 2 - 5.5 |
| CCOC(=O)C1=C(C)NC2=C(C(=O)CCC2)C1c1cc(CC)c2oc(C(=O)c3ccc(OC)cc3)cc2c1 (stereo unspecified) | 0.41 | 1.64 | 1.32 | 1.49 | 1.8 | fold change (FC) (Calvarial osteoblast [9]): 2 - 5.5; Activity (Calvarial osteoblast [18]): Active; fold change (FC) (Calvarial osteoblast [12]): 2 - 5.5; fold change (FC) (Calvarial osteoblast [13]): 2 - 5.5; fold change (FC) (Calvarial osteoblast [14]): 2 - 5.5; EC50 (Calvarial osteoblast [6]): 10000 nM; fold change (FC) (Calvarial osteoblast [17]): 2 - 5.5 |
| CCOC(=O)C1=C(C)NC2=C(C(=O)CCC2)C1c1cc(C(C)(C)C)c2oc(C(=O)c3ccc(OC)cc3)cc2c1 (stereo unspecified) | 0.29 | 1.17 | 1.14 | 1.14 | 1.77 | – |
| CCC(C)c1cc(C2C(C(=O)OC)=C(C)NC3=C2C(=O)CC(C)(C)C3)cc2cc(C(=O)c3ccc(C)cc3)oc12 (stereo unspecified) | 0.37 | 1.11 | 1.08 | 1.16 | 1.13 | – |
| CCOC(=O)C1=C(C)NC2=C(C(=O)CCC2)C1c1cc(C(C)CC)c2oc(C(=O)c3ccc(Cl)cc3)cc2c1 (stereo unspecified) | 0.31 | 1.04 | 0.9 | 1.02 | 0.79 | – |
| CCOC(=O)C1=C(C)NC2=C(C(=O)CCC2)C1c1cc(C(C)CC)c2oc(C(=O)c3ccc([N+](=O)[O-])cc3)cc2c1 (stereo unspecified) | 0.37 | 0.89 | 1.12 | 0.82 | 0.69 | – |
| CCOC(=O)C1=C(C)NC2=C(C(=O)CC(C)(C)C2)C1c1cc(CC)c2oc(C(=O)c3ccc(OC)cc3)cc2c1 (stereo unspecified) | 0.5 | 1.65 | 1.24 | 1.45 | 1.72 | – |
| COC(=O)C1=C(C)NC2=C(C(=O)CCC2)C1c1cc(C(C)(C)C)c2oc(C(=O)c3ccc(OC)cc3)cc2c1 (stereo unspecified) | 0.32 | 1.07 | 1.19 | 1.01 | 1.17 | – |
| CCC(C)c1cc(C=O)cc2cc(C(=O)c3ccc(C)cc3)oc12 (stereo unspecified) | 0.3 | 1.41 | 1.23 | 1.16 | 1.42 | EC50 (Calvarial osteoblast [6]): 31.4 nM |
| CCC(C)c1cc(C=O)cc2cc(C(=O)c3ccc(Cl)cc3)oc12 (stereo unspecified) | 0.26 | 0.96 | 0.98 | 0.78 | 0.77 | – |
